# Experimental data from ChEMBL document CHEMBL1151715, “Novel D-xylose derivatives stimulate muscle glucose uptake by activating AMP-activated protein kinase alpha” (J Med Chem, 2008).
# The source made the active and inactive calls. No cut-off for these calls is given here.
# Key:
# Homo sapiens [1] = organism: Homo sapiens; assay: Activation of 5-AMP-induced AMPKalpha in human skeletal muscle cells assessed as […] phosphorylation at 4 mM relative to control
# How it was run: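 Primary human skeletal muscle myoblasts (rectus abdominis, donor) were differentiated into myotubes using the supplier's protocol. The agent was given at 4 mM for 1 h. Whole-cell lysates were separated by SDS-PAGE and Western blotted for AMPKα and […]-AMPKα, with HRP anti-rabbit IgG and ECL detection. Bands were quantified by film densitometry.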
# L6 [2] = assay: Effect on [3H]2-deoxy-D-glucose uptake in rat L6 cells at 150 uM relative to control; type: functional
# How it was run: (§1)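 L6 myotubes were held in αMEM with 2% FCS and 23.0 mM D-glucose for 24 h. They were then treated with increasing concentrations in medium with 10% FCS and 23.0 mM D-glucose for 7 or 18 h; vehicle controls ran 18 h. After washing, uptake was measured with 0.1 mM dGlc plus 1.3 µCi/mL [3H]dGlc in PBS pH 7.4 for 5 min at room temperature. Ice-cold PBS stop, SDS lysis, scintillation counting; basal rate set to 100%.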
# [3] = Cytotoxicity against rat L6 cells by MTT assay; type: cell-based
# How it was run: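 MTT assay on L6 myotubes after the treatment incubations: MTT at 2 mg/mL in αMEM for 30 min at 37 °C, formazan dissolved in DMSO, absorbance read at 570 nm.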
# L6 [4] = assay: Effect on [3H]2-deoxy-D-glucose uptake in rat L6 cells at 100 uM relative to control; type: functional; how it was run: as §1
# L6 [5] = assay: Effect on [3H]2-deoxy-D-glucose uptake in rat L6 cells at 20 mM upto 48 hrs relative to control; type: functional
# L6 [6] = assay: Effect on [3H]2-deoxy-D-glucose uptake in rat L6 cells at 5 mM after 7 hrs relative to control in presence of insulin; type: functional, cell-based
# How it was run: (§2)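 L6 myotubes were preconditioned 24 h at 23.0 mM D-glucose, then given fresh αMEM with 23.0 mM D-glucose plus agent for 7 h. Insulin (200 nM) was added for the last 30 min. A 5-min [3H]dGlc uptake (0.1 mM dGlc, 1.3 µCi/mL) was run in PBS at room temperature, with the 23.0 mM glucose basal rate set to 100%.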
# L6 [7] = assay: Increase in [3H]2-deoxy-D-glucose uptake in rat L6 cells preincubated with 23 mM D-glucose for 24 hrs at 5 mM after 7 hrs relative to control; type: functional; how it was run: as §2
# L6 [8] = assay: Increase in GLUT1myc abundance in rat L6 cell membrane at 50 uM after 7 hrs; type: functional, cell-based
# How it was run: (§3)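 Myc-tagged GLUT1 or GLUT4 L6 myotubes were preconditioned at 5.5 or 23.0 mM glucose for 24 h, then treated in 10% FCS medium for 7 h (18 h for the 5 µM agent). Insulin was 200 nM for 30 min. Intact cells were labeled with rabbit anti-myc (1:200), fixed in 3% formaldehyde, and given HRP anti-rabbit IgG (1:2000). OPD colour was read at 492 nm.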
# [9] = Effect on [3H]2-deoxy-D-glucose uptake in human skeletal muscle cells at 20 mM relative to control; type: functional
# L6 [10] = assay: Increase in GLUT4myc abundance in rat L6 cell membrane at 20 mM after 7 hrs; type: functional, cell-based; how it was run: as §3
# L6 [11] = assay: Induction of [3H]2-deoxy-D-glucose uptake in rat L6 cells at 20 mM after 6 hrs relative to control; type: functional
# How it was run: (§4)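 L6 myotubes were preconditioned 24 h at 23.0 mM D-glucose, then incubated up to 10 h in the same medium plus pentose (20.0 mM for time course; dose-response for half-maximal and maximal). Cells were washed with PBS, then given a 5-min room-temperature uptake of 0.1 mM dGlc with 1.3 µCi/mL [3H]dGlc. Counts were normalised to protein against untreated controls.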
# L6 [12] = assay: Decrease in GLUT4myc abundance in rat L6 cell membrane pretreated with 23.0 mM D-glucose for 24 hrs at 20 mM after 7 hrs; type: functional; parameters: scale not given: the % may be the effect or the level left
# L6 [13] = assay: Activation of AMPKalpha in rat L6 cells assessed as ATP concentration per mg of protein at 20 mM in presence of 23 mM D-glucose; type: cell-based
# How it was run: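 L6 myotubes were preconditioned at 5.0 or 23.0 mM D-glucose for 24 h, then treated. Cells were washed in cold 0.15 M Tris-HCl pH 7.75 and extracted with ice-cold 0.5% TCA. The cleared supernatant was assayed with luciferase/D-luciferin luminescence at room temperature against an ATP standard curve, expressed per mg protein. DNP 5 mM for 10 min served as the positive control.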
# L6 [14] = assay: Induction of [3H]3-O-methyl-D-glucose uptake in rat L6 cells at 20 mM after 6 hrs relative to control; type: functional
# How it was run: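 L6 myotubes were preconditioned 24 h at 23.0 mM glucose, then given D-xylose at 20.0 mM for 6 h. Cells were PBS-washed and incubated 90 s at room temperature with 10 µM 3-O-methylglucose, 5.0 µCi/mL [3H]MeGlc and 0.5 µCi/mL [14C]sucrose. The stop wash was ice-cold PBS with 20 mM glucose, 10 µM cytochalasin B and 2 mM HgCl2. Extracellular 3H was subtracted using sucrose counts.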
# L6 [15] = assay: Maximal stimulation of [3H]2-deoxy-D-glucose uptake in rat L6 cells preincubated 24 hrs with D-glucose assessed after 6 hrs; type: functional; how it was run: as §4
# L6 [16] = assay: Increase in GLUT1myc abundance in rat L6 cell membrane at 150 uM after 7 hrs; type: functional, cell-based; how it was run: as §3
# L6 [17] = assay: Inhibition of [3H]2-deoxy-D-glucose uptake in rat L6 cells at 20 mM in presence of 100 nM wortmannin; type: functional, cell-based
# How it was run: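 L6 myotubes at 23 mM D-glucose received 100 nM wortmannin 30 min before the agents. Treatment ran in 10% FCS medium for 7 h (18 h for the 5 µM agent). A 5-min [3H]dGlc uptake (0.1 mM dGlc, 1.3 µCi/mL) in PBS at room temperature followed, with the vehicle basal rate set to 100%.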
# L6 [18] = assay: Activation of 5-AMP-induced AMPKalpha in rat L6 cells assessed as Tyr172 phosphorylation at 20 mM relative to control; type: cell-based
# How it was run: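 L6 myotubes preconditioned 24 h in αMEM with 2% FCS and 23.0 mM D-glucose, then given fresh medium with 10% (v/v) FCS, 23.0 mM D-glucose and test agent; controls received vehicle. Whole-cell lysates (Tris pH 7.5 with phosphatase and protease inhibitors) were blotted for AMPKα and […]-AMPKα, detected by ECL, and bands quantified by densitometry.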
# Homo sapiens [19] = organism: Homo sapiens; assay: Activation of 5-AMP-induced AMPKalpha in human skeletal muscle cells assessed as Tyr172 phosphorylation at 20 mM relative to control
# How it was run: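 Primary human skeletal myoblasts from the rectus abdominis of a donor were differentiated into myotubes and treated in medium with 10% (v/v) FCS, 23.0 mM D-glucose and agent, with vehicle controls. Whole-cell lysates were Western blotted for total AMPKα and […]-AMPKα, with ECL detection and densitometry.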
# L6 [20] = assay: Increase in [3H]2-deoxy-D-glucose uptake in rat L6 cells at 20 mM preincubated 24 hrs with D-glucose assessed after 6 hrs relative to control; type: functional; how it was run: as §4
# L6 [21] = assay: Effect on [3H]2-deoxy-D-glucose uptake in rat L6 cells at 20 mM after 7 hrs relative to control in presence of insulin; type: functional, cell-based; how it was run: as §2
# L6 [22] = assay: Increase in GLUT1myc abundance in rat L6 cell membrane at 20 mM after 7 hrs; type: functional, cell-based; conditions: 20 mM; how it was run: as §3
# L6 [23] = assay: Activation of 5-AMP-induced AMPKalpha in rat L6 cells assessed as reduction in Tyr172 phosphorylation at 20 mM relative to control in presence of compound C; type: cell-based; parameters: scale not given: the % may be the effect or the level left
# L6 [24] = assay: Half-maximal stimulation of [3H]2-deoxy-D-glucose uptake in rat L6 cells preincubated 24 hrs with D-glucose assessed after 6 hrs; type: functional; how it was run: as §4
# L6 [25] = assay: Increase in GLUT1myc abundance in rat L6 cell membrane at 5 µM after 18 hrs; type: functional, cell-based; how it was run: as §3
# L6 [26] = assay: Activation of 5-AMP-induced AMPKalpha in rat L6 cells assessed as […] phosphorylation at 0.25 M relative to control; type: cell-based
# How it was run: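 AICAR-type positive control on L6 myotubes: 0.25 M D-sorbitol for 30 min. Whole-cell lysates were blotted for total AMPKα and phospho-Thr172 AMPKα, detected by ECL, with bands quantified by densitometry.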
# L6 [27] = assay: Effect on [3H]2-deoxy-D-glucose uptake in rat L6 cells at 50 uM relative to control; type: functional; how it was run: as §1
# L6 [28] = assay: Effect on [3H]2-deoxy-D-glucose uptake in rat L6 cells at 200 uM relative to control; type: functional; how it was run: as §1
smiles,measurement,setting,value
NC(=O)c1ncn([C@@H]2O[C@H](COP(=O)(O)O)[C@@H](O)[C@H]2O)c1N,Activity,Homo sapiens [1],Active
COC(OC)[C@@H]1OC(c2ccccc2)O[C@@H]2COC(c3ccccc3)O[C@@H]21 (some centres undefined),fold change (FC),L6 [2],1.06
same,MCC,[3],300 µM
CCCS[C@@H]1OC[C@@H](O)[C@H](O)[C@H]1O,fold change (FC),L6 [4],0.92
same,MCC,[3],200 µM
CCOC1OC[C@@H](O)[C@H](O)[C@H]1O (some centres undefined),fold change (FC),L6 [5],1.01
same,MCC,[3],50000 µM
CCO[C@H]1[C@H](O)COC(O)[C@@H]1O (some centres undefined),Activity,L6 [6],Active
same,fold change (FC),L6 [7],2.79
O=C[C@H](O)[C@@H](O)[C@H](O)CO [XYLOSE],Activity,L6 [8],inactive
same,fold change (FC),[9],1.43
same,Activity,L6 [10],Active
same,fold change (FC),L6 [11],1.51
same,Activity,L6 [12],50%
same,Activity,L6 [13],1.6 mmol
same,fold change (FC),L6 [14],1.69
same,Activity,L6 [15],13.7 mM
same,Activity,L6 [16],inactive
same,Activity,L6 [17],Active
same,fold change (FC),L6 [18],3.23
same,Activity,Homo sapiens [19],Active
same,fold change (FC),L6 [20],1.77
same,Activity,L6 [21],Active
same,Activity,L6 [22],inactive
same,Activity,L6 [23],68.9%
same,Activity,L6 [24],5.8 mM
same,Activity,L6 [25],inactive
OC[C@@H](O)[C@@H](O)[C@H](O)[C@@H](O)CO,Activity,L6 [26],Active
CO[C@H]1OC[C@@H](O)[C@H](O)[C@H]1O,Activity,L6 [6],Active
same,fold change (FC),L6 [7],1.98
CO[C@@H]1COC(O)[C@H](O)[C@H]1O (some centres undefined),fold change (FC),L6 [5],0.99
same,MCC,[3],50000 µM
CCCO[C@H]1[C@H](O)COC(O)[C@@H]1O (some centres undefined),Activity,L6 [6],Active
same,fold change (FC),L6 [7],3.89
CC1(C)O[C@H]2O[C@H](CO)[C@H](O)[C@H]2O1,fold change (FC),L6 [27],0.94
same,MCC,[3],150 µM
CO[C@H]1C(O)OC[C@@H](O)[C@@H]1O (some centres undefined),MCC,[3],50000 µM
CC(=O)O[C@@H]1OC[C@@H](OC(C)=O)[C@H](OC(C)=O)[C@H]1OC(C)=O,fold change (FC),L6 [28],0.99
same,fold change (FC),L6 [5],1.05
same,MCC,[3],500 µM
OC1OC[C@@H](O)[C@@H](O)[C@@H]1O (stereo partly drawn) [D-ARABINOSE],fold change (FC),L6 [20],1.38
CCCCCCCCCCCC(=O)S[C@@H]1OC[C@@H](O)[C@H](O)[C@H]1O,fold change (FC),L6 [2],0.98
same,MCC,[3],400 µM
COC[C@H]1OC(O)[C@H](O)[C@H]1O (some centres undefined),fold change (FC),L6 [5],1.03
same,MCC,[3],50000 µM
CC1(C)OC[C@H]2O[C@@H]3OC(C)(C)O[C@@H]3[C@H]2O1,fold change (FC),L6 [27],1.08
same,MCC,[3],100 µM
CCCCO[C@H]1[C@H](O)COC(O)[C@@H]1O (some centres undefined),fold change (FC),L6 [5],0.94
same,MCC,[3],1000 µM
CO[C@H]1[C@H](O)COC(O)[C@@H]1O (some centres undefined),fold change (FC),L6 [7],2.1
CO[C@@H]1OC[C@@H](OC(=O)c2ccccc2)[C@H](OC(=O)c2ccccc2)[C@H]1OC(=O)c1ccccc1,fold change (FC),L6 [2],1.01
same,MCC,[3],250 µM
O[C@@H]1[C@@H](O)[C@@H](OCc2ccccc2)OC[C@H]1O,fold change (FC),L6 [4],0.9
same,MCC,[3],500 µM
COC(OC)[C@@H]1OC(c2ccc(F)cc2)O[C@@H]2COC(c3ccc(F)cc3)O[C@@H]21 (some centres undefined),MCC,[3],250 µM
O[C@H]1OC[C@@H](OCc2ccccc2)[C@H](OCc2ccccc2)[C@H]1OCc1ccccc1,fold change (FC),L6 [4],0.94
same,MCC,[3],200 µM
CO[C@@H]1OC[C@@H](OC(=O)C(C)(C)C)[C@H](OC(=O)C(C)(C)C)[C@H]1OC(=O)C(C)(C)C,fold change (FC),L6 [4],1.03
same,MCC,[3],150 µM
